Data from ChEMBL document CHEMBL4610072, “Polyacetylenes from Oplopanax horridus and Panax ginseng: Relationship between Structure and PPARγ Activation” (J Nat Prod, 2020).

Columns and labels:
Format in all cases: cell-based
HEK293 [1] = experiment: Cytotoxicity against HEK293 cells assessed as cell viability at 10 uM after 24 hrs by resazurin conversion assay; details: human, hek293, 24 h
Outline: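 HEK293 cells seeded 5 × 10^5 per well, grown overnight, then exposed to 10 μM compound in stripped DMEM for 24 h; vehicle 0.4% DMSO. Wells PBS-washed, then 10 μg/mL resazurin in PBS added for 4 h; conversion read by fluorescence (excitation 535 nm). Viability relative to vehicle; at least three experiments, four technical replicates each.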

[2] = (§1) Cytotoxicity against HEK293 cells assessed as cell viability at 3 uM after 18 hrs by luciferase assay relative to control; details: human, HEK293 cells; read-out: Activity
Outline: (§2)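 HEK293 cells calcium-phosphate co-transfected with PPARγ expression plasmid, PPRE-luciferase reporter and pEGFP-N1; 6 h later reseeded at 4 × 10^5/well in DMEM with 5% charcoal-stripped serum and given 3 μM compound for 18 h; vehicle 0.1% DMSO. After lysis, EGFP fluorescence relative to vehicle gave viability; n = 3–4, four technical replicates.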

HEK293 [3] = experiment: as §1; details: human, hek293, 18 h, 3 µM; outline: as §2
[4] = target: T1, Peroxisome proliferator-activated receptor gamma (Homo sapiens) (UniProt P37231); experiment: Activation of human PPARgamma expressed in HEK293 cells assessed as maximum fold activation at 0.1 to 30 uM incubated for 18 hrs by luciferase reporter assay relative to control
T1 sequence (whole entry): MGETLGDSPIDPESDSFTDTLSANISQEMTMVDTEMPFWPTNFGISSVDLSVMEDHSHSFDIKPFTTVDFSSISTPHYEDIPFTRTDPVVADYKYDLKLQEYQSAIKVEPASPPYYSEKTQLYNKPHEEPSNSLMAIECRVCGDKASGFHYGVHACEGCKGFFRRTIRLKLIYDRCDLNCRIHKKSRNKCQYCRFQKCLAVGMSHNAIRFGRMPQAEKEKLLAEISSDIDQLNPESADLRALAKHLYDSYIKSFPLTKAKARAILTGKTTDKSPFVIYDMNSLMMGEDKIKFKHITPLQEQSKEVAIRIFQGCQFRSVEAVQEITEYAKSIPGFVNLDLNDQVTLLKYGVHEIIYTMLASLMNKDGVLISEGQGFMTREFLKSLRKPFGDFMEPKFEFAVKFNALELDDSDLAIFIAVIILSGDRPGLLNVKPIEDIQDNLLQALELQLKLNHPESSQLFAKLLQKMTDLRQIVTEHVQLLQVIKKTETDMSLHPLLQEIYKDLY

Row | SMILES | Activity (HEK293 [1]) | also measured
1 | C=C[C@@H](O)C#CC#C/C=C/[C@@H](O)CCCCCCC | Non-Toxic | –
2 | C=C[C@@H](O)C#CC#CC/C=C\CCCCCCCCO | Non-Toxic | viability at 18 h, 3 µM [2]: > 70%
3 | CCCCCCC(O)/C=C\[C@H](O)C#CC#C[C@@H](O)CC (some centres undefined) | Non-Toxic | –
4 | C=CCCCCC[C@@H]1O[C@@H]1CC#CC#CC(=O)CC | Non-Toxic | –
5 | CCCCCCC/C=C\[C@H](O)C#CC#C[C@@H](O)CC [OPLOPANDIOL] | Non-Toxic | –
6 | C=C[C@H](O)C#CC#C[C@@H](O)/C=C\CCCCCCC | Non-Toxic | Activity (HEK293 [3]): Toxic
7 | C=C[C@@H](O)C#CC#C[C@@H](O)/C=C\CCCCCCC [FALCARINDIOL] | – | Emax [4]: 3.26
8 | CCCCCCC[C@@H]1O[C@@H]1CC#CC#CC(=O)CC | Non-Toxic | –
9 | C=C[C@@H](O)C#CC#CCC1OC1CCCCCCC (some centres undefined) | Non-Toxic | viability at 18 h, 3 µM [2]: > 70%
10 | CC(=O)OCCCCCCCC/C=C\[C@H](O)C#CC#C[C@@H](O)CCO | Non-Toxic | –
11 | CC[C@H](O)C#CC#C[C@@H](O)/C=C\CCCCCCCCOC(C)=O [OPLOPANDIOL ACETATE] | Non-Toxic | –
12 | C=C[C@@H](O)C#CC#CC/C=C\CCCCCCC | Non-Toxic | viability at 18 h, 3 µM [2]: > 70%
13 | CCCCCCC/C=C\[C@H](O)C#CC#C[C@@H](O)CCO | Non-Toxic | –
14 | C=C[C@H](O)C#CC#C[C@@H](O)/C=C\CCCCCCCCOC(C)=O | Non-Toxic | –
15 | OCCCCCCCC/C=C\[C@H](O)C#CC#C[C@@H](O)CCO | Non-Toxic | –
16 | C=C[C@H](O)C#CC#C[C@@H](O)/C=C\CCCCCCCCO | Non-Toxic | –
17 | CCCCCCC[C@H](O)/C=C/C#CC#C[C@H](O)CC | Non-Toxic | –
18 | CC[C@@H](O)C#CC#C/C=C/[C@@H](O)CCCCCCCCOC(C)=O | Non-Toxic | –
19 | C=C[C@H](O)C#CC#C[C@@H](O)/C=C\C(O)CCCCCC (some centres undefined) | Non-Toxic | –
20 | CC[C@H](O)C#CC#C[C@@H](O)/C=C\CCCCCCCCO | Non-Toxic | –
21 | CC[C@@H](O)C#CC#C/C=C/[C@@H](O)CCCCCCCCO | Non-Toxic | –
22 | C=C[C@@H](O)C#CC#C/C=C/[C@@H](O)CCCCCCCCO | Non-Toxic | –
23 | C=C[C@@H](O)C#CC#CC/C=C\CCCCCCCCOC(C)=O | Non-Toxic | viability at 18 h, 3 µM [2]: > 70%
24 | C=C[C@@H](O)C#CC#C/C=C/[C@@H](O)CCCCCCCCOC(C)=O | Non-Toxic | –
